For 25 compounds, inhibition and IC50 results are on record in ChEMBL document CHEMBL1137592, “3-[2-((2S)-2-cyano-pyrrolidin-1-yl)-2-oxo-ethylamino]-3-methyl-butyramide analogues as selective DPP-IV inhibitors for the treatment of type-II diabetes” (Bioorg Med Chem Lett, 2007).

The structures appear in SMILES notation. Calls of active or inactive are those of the source. The calls are words filed in the database; no cut-off is given here. Bounds are passed on as bounds.

Broadly, the inhibition is how much of the control response was suppressed. The IC50 is the midpoint of a concentration-inhibition curve. Lower therefore signals greater potency in that assay.

Dipeptidyl peptidase 8, sequence (Q6V1X1 whole entry): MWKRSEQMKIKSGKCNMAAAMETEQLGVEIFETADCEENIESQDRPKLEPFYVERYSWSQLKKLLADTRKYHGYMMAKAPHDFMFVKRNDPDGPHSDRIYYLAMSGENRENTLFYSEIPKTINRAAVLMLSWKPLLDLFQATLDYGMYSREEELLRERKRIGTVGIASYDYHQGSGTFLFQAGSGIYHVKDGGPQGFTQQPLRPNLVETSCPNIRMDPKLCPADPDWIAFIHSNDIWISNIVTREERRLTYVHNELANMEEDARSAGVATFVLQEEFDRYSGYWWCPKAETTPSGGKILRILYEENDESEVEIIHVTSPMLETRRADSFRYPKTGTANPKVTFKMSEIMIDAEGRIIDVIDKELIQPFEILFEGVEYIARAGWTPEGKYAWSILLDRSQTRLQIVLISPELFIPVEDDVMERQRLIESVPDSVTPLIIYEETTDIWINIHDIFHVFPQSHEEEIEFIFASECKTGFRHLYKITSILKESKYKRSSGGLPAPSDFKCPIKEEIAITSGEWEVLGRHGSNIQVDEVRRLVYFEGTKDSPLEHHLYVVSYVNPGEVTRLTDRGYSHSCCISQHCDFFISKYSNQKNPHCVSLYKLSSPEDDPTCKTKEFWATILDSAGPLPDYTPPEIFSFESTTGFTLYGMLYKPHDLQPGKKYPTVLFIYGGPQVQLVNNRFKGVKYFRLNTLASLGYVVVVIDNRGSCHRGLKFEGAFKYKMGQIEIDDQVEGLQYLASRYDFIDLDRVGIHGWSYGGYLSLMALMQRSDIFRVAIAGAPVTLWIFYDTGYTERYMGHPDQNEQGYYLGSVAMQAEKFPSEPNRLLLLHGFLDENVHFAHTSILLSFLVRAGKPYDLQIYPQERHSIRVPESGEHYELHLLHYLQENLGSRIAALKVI
Dipeptidyl peptidase 4 (Rattus norvegicus), sequence (P14740 whole entry, looked up): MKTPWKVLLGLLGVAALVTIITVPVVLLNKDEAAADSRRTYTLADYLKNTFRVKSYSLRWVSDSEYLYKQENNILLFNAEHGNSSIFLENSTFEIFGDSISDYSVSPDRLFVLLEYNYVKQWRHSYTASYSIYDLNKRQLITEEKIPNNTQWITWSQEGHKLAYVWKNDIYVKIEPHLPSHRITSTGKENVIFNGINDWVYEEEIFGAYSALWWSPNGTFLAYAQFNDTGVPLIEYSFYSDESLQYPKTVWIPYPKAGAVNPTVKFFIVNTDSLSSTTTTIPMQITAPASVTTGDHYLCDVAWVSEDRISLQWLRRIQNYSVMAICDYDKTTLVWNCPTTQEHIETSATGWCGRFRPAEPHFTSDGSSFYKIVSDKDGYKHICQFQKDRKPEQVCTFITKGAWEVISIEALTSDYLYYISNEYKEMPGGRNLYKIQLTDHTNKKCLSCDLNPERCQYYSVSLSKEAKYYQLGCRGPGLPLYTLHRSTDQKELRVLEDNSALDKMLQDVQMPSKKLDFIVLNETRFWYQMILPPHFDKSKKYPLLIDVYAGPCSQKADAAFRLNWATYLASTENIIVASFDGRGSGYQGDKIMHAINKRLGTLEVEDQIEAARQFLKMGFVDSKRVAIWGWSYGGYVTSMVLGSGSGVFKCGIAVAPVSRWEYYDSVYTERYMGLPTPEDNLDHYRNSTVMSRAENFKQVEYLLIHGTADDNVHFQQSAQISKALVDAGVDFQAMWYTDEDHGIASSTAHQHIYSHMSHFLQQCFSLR

The first test deals with Dipeptidyl peptidase 4 (Rattus norvegicus) (UniProt P14740). The test is described as follows: Ex vivo inhibition of plasma DPP-4 activity in rats 8 hours after 10 mg/kg oral dose. The following applies: at 10 mg/kg. Also noted: dose 10 mg/kg. The class given is functional, organism-based. A digest of the protocol:
(§1)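 Adult male Wistar rats got a single oral gavage dose of 10 mg/kg at 0 h. Blood was collected over time and plasma DPP-IV activity was read as the cleavage rate of Gly-Pro-AMC. Means ± SEM, n = 4/group.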
`COc1ccc(NC(=O)CC(C)(C)NCC(=O)N2CCC[C@H]2C#N)cc1OC` registered an inhibition of over 50%.

Another test has as its target T1, Prolyl endopeptidase FAP (Homo sapiens, UniProt Q12884).
T1 sequence (Q12884 whole entry): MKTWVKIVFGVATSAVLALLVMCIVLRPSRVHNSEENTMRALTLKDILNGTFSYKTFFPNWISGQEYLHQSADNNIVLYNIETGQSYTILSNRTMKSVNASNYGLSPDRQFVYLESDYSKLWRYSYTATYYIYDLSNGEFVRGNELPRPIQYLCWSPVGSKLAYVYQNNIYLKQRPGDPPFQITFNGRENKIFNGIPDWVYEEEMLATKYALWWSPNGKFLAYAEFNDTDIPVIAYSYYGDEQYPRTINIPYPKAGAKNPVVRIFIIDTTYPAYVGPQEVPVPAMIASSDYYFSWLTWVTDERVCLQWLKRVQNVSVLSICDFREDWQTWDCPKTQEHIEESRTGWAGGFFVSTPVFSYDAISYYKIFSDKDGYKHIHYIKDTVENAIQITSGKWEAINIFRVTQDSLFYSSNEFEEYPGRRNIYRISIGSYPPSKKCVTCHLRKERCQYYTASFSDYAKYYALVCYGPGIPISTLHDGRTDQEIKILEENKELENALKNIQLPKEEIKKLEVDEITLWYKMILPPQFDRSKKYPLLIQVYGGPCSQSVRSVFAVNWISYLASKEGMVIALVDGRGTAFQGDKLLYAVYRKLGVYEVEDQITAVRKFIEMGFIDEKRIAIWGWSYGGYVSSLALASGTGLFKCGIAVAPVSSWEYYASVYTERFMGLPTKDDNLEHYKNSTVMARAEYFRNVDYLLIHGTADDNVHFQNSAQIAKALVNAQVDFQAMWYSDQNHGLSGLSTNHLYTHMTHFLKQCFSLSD
The test is described as follows: In vitro inhibition of FAP, seprase.
Settings: not given
A digest of the protocol:
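FAP cDNA was cloned into the pBacPAC8-CD5 vector, then the enzyme was expressed and purified. Activity was measured with Gly-Pro-pNA as substrate at 6 mM.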
Compound `CC(C)(CC(=O)NCCc1ccccn1)NCC(=O)N1CCC[C@H]1C#N` came in with an IC50 of over 20 µM.
In turn, `COc1ccc(NC(=O)CC(C)(C)NCC(=O)N2CCC[C@H]2C#N)cc1OC` registered an IC50 of over 20 µM.
In turn, `CC(C)(CC(=O)NCc1ccccn1)NCC(=O)N1CCC[C@H]1C#N` returned an IC50 of over 20 µM.
On to `COc1ccc(CCNC(=O)CC(C)(C)NCC(=O)N2CCC[C@H]2C#N)cc1OC`, for which the 50% inhibitory concentration (IC50) is over 20 µM.
Compound `CC(C)(CC(=O)NCCc1ccccc1)NCC(=O)N1CCC[C@H]1C#N` displayed a half-inhibitory concentration (IC50) of over 20 µM.
`CC(C)(CC(=O)NCCc1ccc(C(F)(F)F)cc1)NCC(=O)N1CCC[C@H]1C#N`: the half-maximal inhibitory concentration (IC50) is over 20 µM.
`CC(C)(CC(=O)NCCc1ccc(Cl)c(Cl)c1)NCC(=O)N1CCC[C@H]1C#N` displayed an IC50 of over 20 µM.
For `CC(C)(CC(=O)NCCc1cccc(C(F)(F)F)c1)NCC(=O)N1CCC[C@H]1C#N`, the half-inhibitory concentration (IC50) is over 20 µM.
`CC(C)(CC(=O)NC(C)(C)Cc1ccccc1)NCC(=O)N1CCC[C@H]1C#N` showed an IC50 of over 20 µM.
`CC(C)(CC(=O)Nc1ccccc1)NCC(=O)N1CCC[C@H]1C#N` yielded an IC50 of over 20 µM.
On the same count and under the same terms, as for `CC(C)(CC(=O)NC(C)(C)c1ccccc1)NCC(=O)N1CCC[C@H]1C#N`, the figure is over 20 µM; as for `CC(C)(CC(=O)NCc1ccccc1)NCC(=O)N1CCC[C@H]1C#N`, over 20 µM; as for `CC(C)(NC(=O)CCNCC(=O)N1CCC[C@H]1C#N)c1ccccc1`, over 20 µM.
The compound `CC(C)(CC(=O)NCCc1ccccc1C(F)(F)F)NCC(=O)N1CCC[C@H]1C#N` had an IC50 of over 20 µM.
Take `CC(C)(CC(=O)Nc1ccc(F)c(F)c1)NCC(=O)N1CCC[C@H]1C#N`: the IC50 is over 20 µM.
As to `Cc1ccc(CCNC(=O)CC(C)(C)NCC(=O)N2CCC[C@H]2C#N)cc1`, the IC50 was over 20 µM.
Take `COc1ccc(NC(=O)CC(C)(C)NCC(=O)N2CCC[C@H]2C#N)cc1`: the half-maximal inhibitory concentration (IC50) is over 20 µM.
Take `COc1ccc(NC(=O)CC(C)(C)NCC(=O)N2CCC[C@H]2C#N)c(OC)c1OC`: the IC50 was over 20 µM.
On to `N#C[C@@H]1CCCN1C(=O)CNCCC(=O)NCc1ccccc1`, for which the half-inhibitory concentration (IC50) was over 20 µM.
On to `CC(C)(CC(=O)Nc1ccc(F)cc1)NCC(=O)N1CCC[C@H]1C#N`, for which the 50% inhibitory concentration (IC50) was over 20 µM.
As for `N#C[C@@H]1CCCN1C(=O)CNCCC(=O)NCCc1ccccc1`, the IC50 is over 20 µM.
`C[C@H](CC(=O)NC(C)(C)c1ccccc1)NCC(=O)N1CCC[C@H]1C#N` registered an IC50 of over 20 µM.
With `CC(C)(CC(=O)Nc1ccc(-c2ccccc2)cc1)NCC(=O)N1CCC[C@H]1C#N`, the IC50 is over 20 µM.
On the same count and under the same terms, as for `Cc1ccc(NC(=O)CC(C)(C)NCC(=O)N2CCC[C@H]2C#N)cc1C`, the figure is over 20 µM.

A further test has as its target Dipeptidyl peptidase 8 (Homo sapiens, UniProt Q6V1X1). Kind of test: In vitro inhibition of DPP-8.
Settings: not given
On to `CC(C)(CC(=O)NCCc1ccccn1)NCC(=O)N1CCC[C@H]1C#N`, for which the IC50 was over 20 µM.
For `COc1ccc(NC(=O)CC(C)(C)NCC(=O)N2CCC[C@H]2C#N)cc1OC`, the half-maximal inhibitory concentration (IC50) is over 20 µM.
Regarding `CC(C)(CC(=O)NCc1ccccn1)NCC(=O)N1CCC[C@H]1C#N`, the IC50 was over 20 µM.
In turn, `COc1ccc(CCNC(=O)CC(C)(C)NCC(=O)N2CCC[C@H]2C#N)cc1OC` showed an IC50 of over 20 µM.
As to `CC(C)(CC(=O)NCCc1ccccc1)NCC(=O)N1CCC[C@H]1C#N`, the 50% inhibitory concentration (IC50) was over 20 µM.
The same measure, in the same setting: the result for `CC(C)(CC(=O)NCCc1ccc(C(F)(F)F)cc1)NCC(=O)N1CCC[C@H]1C#N` reads over 20 µM.
The same measure, in the same setting: the result for `CC(C)(CC(=O)NCCc1ccc(Cl)c(Cl)c1)NCC(=O)N1CCC[C@H]1C#N` reads over 20 µM; that for `CC(C)(CC(=O)NCCc1cccc(C(F)(F)F)c1)NCC(=O)N1CCC[C@H]1C#N`, over 20 µM; that for `CC(C)(CC(=O)NC(C)(C)Cc1ccccc1)NCC(=O)N1CCC[C@H]1C#N`, over 20 µM.
Still for that read-out and setting: the result for `CC(C)(CC(=O)Nc1ccccc1)NCC(=O)N1CCC[C@H]1C#N` reads over 20 µM; that for `CC(C)(CC(=O)NC(C)(C)c1ccccc1)NCC(=O)N1CCC[C@H]1C#N`, over 20 µM; that for `CC(C)(CC(=O)NCc1ccccc1)NCC(=O)N1CCC[C@H]1C#N`, over 20 µM.
In turn, `CC(C)(CC(=O)NCCc1ccccc1C(F)(F)F)NCC(=O)N1CCC[C@H]1C#N` displayed an IC50 of over 20 µM.
`CC(C)(CC(=O)Nc1ccc(F)c(F)c1)NCC(=O)N1CCC[C@H]1C#N`: the IC50 is over 20 µM.
The same measure, in the same setting: the result for `Cc1ccc(CCNC(=O)CC(C)(C)NCC(=O)N2CCC[C@H]2C#N)cc1` reads over 20 µM; that for `COc1ccc(NC(=O)CC(C)(C)NCC(=O)N2CCC[C@H]2C#N)cc1`, over 20 µM.
On the same count and under the same terms, the result for `COc1ccc(NC(=O)CC(C)(C)NCC(=O)N2CCC[C@H]2C#N)c(OC)c1OC` reads over 20 µM; that for `CC(C)(CC(=O)Nc1ccc(F)cc1)NCC(=O)N1CCC[C@H]1C#N`, over 20 µM; that for `CC(C)(CC(=O)Nc1ccc(-c2ccccc2)cc1)NCC(=O)N1CCC[C@H]1C#N`, over 20 µM.
In turn, `Cc1ccc(NC(=O)CC(C)(C)NCC(=O)N2CCC[C@H]2C#N)cc1C` displayed an IC50 of over 20 µM.

Another test is filed under the species Rattus norvegicus. Conditions: 10 mg/kg.
With `CC(C)(CC(=O)NCCc1ccccn1)NCC(=O)N1CCC[C@H]1C#N`, the inhibition result was “Active”.
Take `COc1ccc(NC(=O)CC(C)(C)NCC(=O)N2CCC[C@H]2C#N)cc1OC`: the inhibition entry is “Active”.

For another test, the target named is Dipeptidyl peptidase 4 (Rattus norvegicus) (UniProt P14740). The test is described as follows: Ex vivo inhibition of plasma DPP-4 activity in rats 30 minutes after 10 mg/kg oral dose. The following applies: at 10 mg/kg. Also noted: dose 10 mg/kg. The class given is functional, organism-based. In outline:
as §1
The compound `COc1ccc(NC(=O)CC(C)(C)NCC(=O)N2CCC[C@H]2C#N)cc1OC` displayed an inhibition of over 80%.

A further test has as its target Dipeptidyl peptidase 2 (Homo sapiens, UniProt Q9UHL4). The test is described as follows: In vitro inhibition of DPP-II.
Settings: not given
The compound `CC(C)(CC(=O)NCCc1ccccn1)NCC(=O)N1CCC[C@H]1C#N` showed an IC50 of over 20 µM.
On the same count and under the same terms, as for `COc1ccc(NC(=O)CC(C)(C)NCC(=O)N2CCC[C@H]2C#N)cc1OC`, the figure is over 20 µM; as for `CC(C)(CC(=O)NCc1ccccn1)NCC(=O)N1CCC[C@H]1C#N`, over 20 µM.
Still for that read-out and setting: the result for `COc1ccc(CCNC(=O)CC(C)(C)NCC(=O)N2CCC[C@H]2C#N)cc1OC` reads over 20 µM; that for `CC(C)(CC(=O)NCCc1ccccc1)NCC(=O)N1CCC[C@H]1C#N`, over 20 µM.
Consider `CC(C)(CC(=O)NCCc1ccc(C(F)(F)F)cc1)NCC(=O)N1CCC[C@H]1C#N`, for which the half-maximal inhibitory concentration (IC50) was over 20 µM.
In turn, `CC(C)(CC(=O)NCCc1ccc(Cl)c(Cl)c1)NCC(=O)N1CCC[C@H]1C#N` came in with an IC50 of over 20 µM.
Consider `CC(C)(CC(=O)NCCc1cccc(C(F)(F)F)c1)NCC(=O)N1CCC[C@H]1C#N`, for which the IC50 is over 20 µM.
Compound `CC(C)(CC(=O)NC(C)(C)Cc1ccccc1)NCC(=O)N1CCC[C@H]1C#N` had an IC50 of over 20 µM.
`CC(C)(CC(=O)Nc1ccccc1)NCC(=O)N1CCC[C@H]1C#N` came in with an IC50 of over 20 µM.
As to `CC(C)(CC(=O)NC(C)(C)c1ccccc1)NCC(=O)N1CCC[C@H]1C#N`, the IC50 was over 20 µM.
`CC(C)(CC(=O)NCc1ccccc1)NCC(=O)N1CCC[C@H]1C#N` displayed an IC50 of over 20 µM.
On to `CC(C)(NC(=O)CCNCC(=O)N1CCC[C@H]1C#N)c1ccccc1`, for which the IC50 is over 20 µM.
For `CC(C)(CC(=O)NCCc1ccccc1C(F)(F)F)NCC(=O)N1CCC[C@H]1C#N`, the half-maximal inhibitory concentration (IC50) is over 20 µM.
`C[C@@H](CC(=O)NC(C)(C)c1ccccc1)NCC(=O)N1CCC[C@H]1C#N` came in with an IC50 of over 20 µM.
Consider `CC(C)(CC(=O)Nc1ccc(F)c(F)c1)NCC(=O)N1CCC[C@H]1C#N`, for which the IC50 is over 20 µM.
The compound `Cc1ccc(CCNC(=O)CC(C)(C)NCC(=O)N2CCC[C@H]2C#N)cc1` yielded an IC50 of over 20 µM.
Regarding `COc1ccc(NC(=O)CC(C)(C)NCC(=O)N2CCC[C@H]2C#N)cc1`, the IC50 was over 20 µM.
The same measure, in the same setting: as for `COc1ccc(NC(=O)CC(C)(C)NCC(=O)N2CCC[C@H]2C#N)c(OC)c1OC`, the figure is over 20 µM; as for `CC(C)(CC(=O)Nc1ccc(F)cc1)NCC(=O)N1CCC[C@H]1C#N`, over 20 µM.
In the case of `C[C@H](CC(=O)NC(C)(C)c1ccccc1)NCC(=O)N1CCC[C@H]1C#N`, the half-maximal inhibitory concentration (IC50) was over 20 µM.
Still for that read-out and setting: as for `CC(C)(CC(=O)Nc1ccc(-c2ccccc2)cc1)NCC(=O)N1CCC[C@H]1C#N`, the figure is 0.8 µM; as for `Cc1ccc(NC(=O)CC(C)(C)NCC(=O)N2CCC[C@H]2C#N)cc1C`, over 20 µM.
